Activity calls are given as the source filed them.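 Rule for the calls: active = recombinant frequency cut at least fourfold versus the solvent-only control; inactive = reduction in recombinant frequency below fourfold.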
System: E. coli recBCD-deletion with H. pylori AddAB/RecA, Hfr recombination, colony count
Test: Hfr recombinant frequency reduction – colony formation, p(addAB), p(recA), 100 µM, counter-screen for AddAB inhibitor project, late-stage follow-up (AID 623954)
Details: at 100 µM; active compounds read high
Summary of the method: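 Test system – ΔrecBCD E. coli with H. pylori AddAB/RecA plasmids · Measured by – differential plating counting His+ StrR recombinant colonies · Reagent – HfrH E. coli donor mixed 1:10 with recipient · Dosing – single dose of 100 µM compound · Read-out – fold drop in recombinant frequency relative to DMSO · Controls – DMSO-treated culture · Repeats – duplicate experiments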

**Q.** `CNC(=O)c1c(NC(=O)c2nc(SCc3ccccc3)ncc2Cl)sc2c1CCCC2` was tested. Which fold reduction of recombinant frequency did it give?
**A.** The fold reduction of recombinant frequency was 2 (inactive).

**Q.** How did the fold reduction of recombinant frequency turn out when `N#Cc1c(NC(=O)c2ccc([N+](=O)[O-])o2)sc2c1CCC2` was run?
**A.** Its fold reduction of recombinant frequency is 20.

**Q.** With `CCn1cc(C(=O)O)c(=O)c2cc(F)c(N3CCN(C(=S)Nc4cccc(C(F)(F)F)c4)CC3)cc21` as the molecule, how does the fold reduction of recombinant frequency read?
**A.** Its fold reduction of recombinant frequency is 8.

Reference: PubChem BioAssay AID623954 (The Scripps Research Institute Molecular Screening Center, 2012)
